The CC50 is the concentration that lowers cell viability or growth by half. Read a low CC50 as harm at low concentration. One may read the IC50 as the concentration that gives 50% inhibition. Read a low IC50 as greater potency in that assay. Usually inhibition stands for the change of the read-out against control, counted positive when it falls.

Values after ≈ are worked out from the molar mass of the structure shown.

The subject of one data set is Vero. Briefly: Cytotoxicity test. The note with it: Vero cell line. Format: cell-based. The gist of the method:
(§1)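 Stocks of 50 mg/mL in DMSO, with antibiotic–antimycotic added, were diluted twofold in DMEM. Cells at 2 × 10⁵ cells/mL were grown 24 h at 37 °C under 5% CO₂ to confluence, then exposed 72 h. Morphology was scored daily by inverted microscopy. Viable cells were counted by 0.4% trypan blue exclusion after trypsinisation. CC50 halves OD492 of treated versus untreated uninfected cells. Triplicates.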

The next data set concerns Hep-2. Put plainly: Cytotoxicity test. Format: cell-based. The note with it: Hep-2 cell line. The gist of the method: as §1
The next data set deals with BGM. Briefly: Cytotoxicity test. The format is cell-based. The note with it: for nontoxic dose: BGM cell line. The gist of the method: as §1
In another data set the test system is FRHK-4. Briefly: Cytotoxicity test. The format is cell-based. The note with it: FRHK-4 cell line. The procedure, abridged:
as §1

The next data set relates to Huh 7.5. Briefly: Cytotoxicity test. The format is cell-based. The note with it: Huh 7.5 cell line. The procedure, abridged: as §1
For data set [1], the system named is herpes simplex virus type 1 (HSV-1). Briefly: Plaque assay for antiviral activity, Vero cells. Format: cell-based. The note with it: for mean % of reduction, herpes simplex virus type-1: nontoxic dose, viral titers 1 × 10^5, 1 × 10^6, 1 × 10^7; for IC50: Human alphaherpesvirus 1, Vero.
Data set [2] deals with adenovirus type 7 (HAdV7). Put plainly: Plaque assay for antiviral activity, Hep-2 cells. The format is cell-based. The note with it: for mean % of reduction, adenovirus type 7: nontoxic dose, viral titers 1 × 10^5, 1 × 10^6, 1 × 10^7. The gist of the method:
(§2)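 Nontoxic dilutions were mixed 1:1 (100 µL each) with virus (10⁵–10⁷) for 0.5 h at 37 °C. Tenfold dilutions were plated on Hep-2 (HAdV7), FRHK-4 (HAV HM175) or BGM (CBV4), adsorbed 1 h at 37 °C under 5% CO₂, and overlaid with 2× DMEM plus 1% agarose. Plaques were fixed with formalin, stained with crystal violet and counted as pfu/mL. IC50 is the half-maximal plaque reduction; SI = CC50/IC50. Triplicates.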

The next data set relates to coxsackievirus B4 (CBV4). Put plainly: Plaque assay for antiviral activity, BGM cells. The format is cell-based. The note with it: for mean % of reduction, coxsackievirus B4: nontoxic dose, viral titers 1 × 10^5, 1 × 10^6, 1 × 10^7; for SI: CC50/IC50 ratio. The gist of the method: as §2
Data set [3] deals with hepatitis A virus (HAV) HM175. Briefly: Plaque assay for antiviral activity, FRHK-4 cells. The format is cell-based. The note with it: for mean % of reduction, hepatitis A virus HM175: nontoxic dose, viral titers 1 × 10^5, 1 × 10^6, 1 × 10^7. The gist of the method: as §2
The next data set deals with HCVcc genotype 4. Briefly: Antiviral bioassay against ED-43/SG-Feo. The format is cell-based, hepatitis C virus genotype 4a. The note with it: for mean % of reduction, HCVcc genotype 4: nontoxic dose, viral titers 1 × 10^5, 1 × 10^6, 1 × 10^7.
Data set [4] can be described thus: Cytotoxicity test. Format: cell-based. The note with it: African green monkey, uninfected Vero cells. The gist of the method:
as §1

A further data set addresses USP7 enzyme (Homo sapiens, UniProt Q93009). Put plainly: USP7 Inhibitor Screening Assay Kit. The note with it: for inhibition at 0.1 µg/mL / inhibition at 1 µg/mL / inhibition at 10 µg/mL / inhibition at 100 µg/mL: read-out: inhibition percentage against USP7. Format: biochemical. The gist of the method: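 Human recombinant USP7 from a commercial kit was stabilised with DTT and used at 0.4 ng/µL. Ub-AMC substrate was diluted 400-fold in 1× assay buffer, test compound or inhibitor buffer was added, and the enzyme started the reaction. After 30 min at room temperature with rotation, fluorescence was read at 360 nm excitation and 460 nm emission, minus blank.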

A short description of data set [5]: Cytotoxicity test. Format: cell-based. The note with it: human, uninfected Hep-2 cells. The procedure, abridged:
as §1

A short description of data set [6]: Cytotoxicity test. The format is cell-based. The note with it: African green monkey, uninfected BGM cells. The procedure, abridged: as §1
Data set [7] can be described thus: Cytotoxicity test. The format is cell-based. The note with it: rhesus monkey, uninfected FRHK-4 cells. The procedure, abridged:
as §1

Data set [8] in a line: Cytotoxicity test. Format: cell-based. The note with it: human, uninfected Huh 7.5 cells. The procedure, abridged: as §1

Sequence of USP7 enzyme (Q93009 whole entry): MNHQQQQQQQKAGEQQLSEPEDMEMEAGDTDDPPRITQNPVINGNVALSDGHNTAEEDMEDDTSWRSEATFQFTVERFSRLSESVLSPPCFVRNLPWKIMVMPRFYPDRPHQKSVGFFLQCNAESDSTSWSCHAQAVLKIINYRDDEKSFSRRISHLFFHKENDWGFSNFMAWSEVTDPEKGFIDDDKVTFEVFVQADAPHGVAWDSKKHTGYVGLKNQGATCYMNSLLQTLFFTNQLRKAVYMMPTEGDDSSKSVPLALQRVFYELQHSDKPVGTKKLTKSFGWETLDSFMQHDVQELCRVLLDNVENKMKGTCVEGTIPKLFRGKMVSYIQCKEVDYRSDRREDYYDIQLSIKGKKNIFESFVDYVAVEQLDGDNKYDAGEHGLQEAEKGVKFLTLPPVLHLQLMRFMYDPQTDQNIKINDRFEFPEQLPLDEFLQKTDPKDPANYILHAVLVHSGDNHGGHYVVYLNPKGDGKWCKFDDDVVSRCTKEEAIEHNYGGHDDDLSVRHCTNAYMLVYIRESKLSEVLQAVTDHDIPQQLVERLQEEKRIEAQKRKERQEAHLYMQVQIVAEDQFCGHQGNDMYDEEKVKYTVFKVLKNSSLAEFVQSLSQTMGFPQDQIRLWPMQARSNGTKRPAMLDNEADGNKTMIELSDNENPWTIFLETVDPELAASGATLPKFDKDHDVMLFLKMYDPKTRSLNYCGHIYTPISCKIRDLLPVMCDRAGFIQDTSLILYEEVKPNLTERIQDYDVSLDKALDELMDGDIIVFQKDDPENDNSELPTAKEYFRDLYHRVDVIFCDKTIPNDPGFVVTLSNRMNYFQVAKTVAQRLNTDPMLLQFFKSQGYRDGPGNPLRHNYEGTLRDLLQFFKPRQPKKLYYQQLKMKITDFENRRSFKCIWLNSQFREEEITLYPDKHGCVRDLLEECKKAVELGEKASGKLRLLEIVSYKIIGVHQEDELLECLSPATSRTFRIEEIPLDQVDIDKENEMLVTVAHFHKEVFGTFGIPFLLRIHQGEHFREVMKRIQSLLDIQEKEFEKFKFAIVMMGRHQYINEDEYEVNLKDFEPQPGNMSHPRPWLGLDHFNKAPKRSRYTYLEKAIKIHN

In the case of `Cc1ccc(S(=O)(=O)Nn2c(N)c(C#N)cc(-c3nc4ccccc4s3)c2=O)cc1` [compound 13c, N-(6-Amino-3-(benzo[d]thiazole-2-yl)-5-cyano-2-oxopyridine-1(2H)-yl)-4-methylbenzensulfonamide], the nontoxic dose in the data set on Vero turned out to be 110 µg/mL; in the data set with Hep-2, 110 µg/mL; in the data set on BGM, 110 µg/mL; in the data set on FRHK-4 it was 110 µg/mL; in the data set on Huh 7.5, 100 µg/mL. The “mean % of reduction, herpes simplex virus type-1” value in data set [1] worked out at 10.0%. In addition, the “mean % of reduction, adenovirus type 7” value in [2] came to 3.3%. Also, the “mean % of reduction, coxsackievirus B4” value in the data set with coxsackievirus B4 (CBV4) is recorded as 10.0%. The “mean % of reduction, hepatitis A virus HM175” value in [3] turned out to be 6.7%. The “mean % of reduction, HCVcc genotype 4” value in the data set with HCVcc genotype 4 worked out at 10.0%.

With `O=c1c(-c2nc3ccccc3s2)cc2c(n1NS(=O)(=O)c1ccccc1)CCCC2` [compound 7a], the nontoxic dose turned out to be 110 µg/mL in the data set on Vero; 110 µg/mL with Hep-2; 110 µg/mL in the data set with BGM; 110 µg/mL in the data set with FRHK-4; 100 µg/mL in the data set on Huh 7.5. This compound came in with a CC50 in the data set on BGM (uninfected host cells, section Coxsackievirus B4) of 260 µg/mL (≈ 594 µM). Besides, in data set [1], the “mean % of reduction, herpes simplex virus type-1” value is reported as 40.0%. The “mean % of reduction, adenovirus type 7” value in data set [2] worked out at 10.0%. For the same compound, in the data set with coxsackievirus B4 (CBV4) (Coxsackievirus B4), the SI amounted to 2.95. The same compound came in with a 50% inhibitory concentration (IC50) with coxsackievirus B4 (CBV4) (Coxsackievirus B4) of 88 µg/mL (≈ 201 µM). Further, the “mean % of reduction, hepatitis A virus HM175” value in data set [3] amounted to 30.0%. Besides, the “mean % of reduction, HCVcc genotype 4” value in the data set with HCVcc genotype 4 stood at 30.0%.

`Nc1nc2c(ncn2COCCO)c(=O)[nH]1` [acyclovir, reference compound]: the half-maximal cytotoxic concentration (CC50) in “Cytotoxicity test [4]” was determined as 2.8 µg/mL (≈ 12.4 µM). In data set [1], this compound gave an IC50 of 0.7 µg/mL (≈ 3.11 µM). Besides, on USP7 enzyme, the IC50 was 11 µM, the inhibition at 0.1 µg/mL was found to be 18.7%, the inhibition at 1 µg/mL turned out to be 35% and the inhibition at 10 µg/mL stood at 71.7%. The inhibition at 100 µg/mL on USP7 enzyme came out at 84.5%.

`N#Cc1cc(-c2nc3ccccc3s2)c(=O)n(NS(=O)(=O)c2ccc(Cl)cc2)c1N` [compound 13b, N-(6-Amino-3-(benzo[d]thiazole-2-yl)-5-cyano-2-oxopyridine-1(2H)-yl)-4-chlorobenzensulfonamide]: the nontoxic dose in the data set with Vero, in the data set on Hep-2, in the data set with BGM, in the data set with FRHK-4 and in the data set with Huh 7.5 was 100 µg/mL each time. For the same compound, in data set [1], the “mean % of reduction, herpes simplex virus type-1” value is given as 26.7%. The “mean % of reduction, adenovirus type 7” value in [2] is listed as 16.7%. Also, the “mean % of reduction, coxsackievirus B4” value in the data set on coxsackievirus B4 (CBV4) worked out at 30.0%. Also, the “mean % of reduction, hepatitis A virus HM175” value in data set [3] amounted to 26.7%. The “mean % of reduction, HCVcc genotype 4” value in the data set with HCVcc genotype 4 came out at 26.7%.

As for `N#Cc1cc(-c2nc3ccccc3s2)c(=O)n(NS(=O)(=O)c2ccccc2)c1N` [compound 13a, N-(6-Amino-3-(benzo[d]thiazole-2-yl)-5-cyano-2-oxopyridine-1(2H)-yl)benzensulfonamide], the CC50 is 280 µg/mL (≈ 661 µM) in the data set “Cytotoxicity test [4]”; 270 µg/mL (≈ 638 µM) in “Cytotoxicity test [5]”; 240 µg/mL (≈ 567 µM) in “Cytotoxicity test [6]”; 260 µg/mL (≈ 614 µM) in the data set “Cytotoxicity test [7]”; 260 µg/mL (≈ 614 µM) in the data set “Cytotoxicity test [8]”. Moreover, the nontoxic dose in the data set with Vero worked out at 110 µg/mL; in the data set with Hep-2, 110 µg/mL; in the data set on BGM, 100 µg/mL; with FRHK-4, 110 µg/mL; in the data set with Huh 7.5, 100 µg/mL. The SI stood at 3.73 in data set [1] (CC50/IC50 ratio, Herpes Simplex Virus); 2.45 in data set [2] (CC50/IC50 ratio, Adenovirus Type 7); 2.86 with coxsackievirus B4 (CBV4) (Coxsackievirus B4); 2.89 in data set [3] (CC50/IC50 ratio, Hepatitis A Virus HM175); 3.09 with HCVcc genotype 4 (CC50/IC50 ratio, HCVcc Genotype 4). Moreover, the IC50 in data set [1] was 75 µg/mL (≈ 177 µM); in data set [3] (Hepatovirus A, FRhK-4), 90 µg/mL (≈ 213 µM); at USP7 enzyme it was 11.3 µM. For the same compound, in data set [2], the “mean % of reduction, adenovirus type 7” value was 50%. Moreover, the “mean % of reduction, hepatitis A virus HM175” value in data set [3] is listed as 60%. Further, in the data set on HCVcc genotype 4, the “mean % of reduction, HCVcc genotype 4” value turned out to be 56.7%. At USP7 enzyme, the inhibition at 0.1 µg/mL came to 11.8%. For the same compound, the inhibition at 1 µg/mL at USP7 enzyme came to 35.8%. The inhibition at 10 µg/mL on USP7 enzyme was found to be 54%. For the same compound, on USP7 enzyme, the inhibition at 100 µg/mL is 81.5%.

Consider `CCOC(=O)c1cc(-c2nc3ccccc3s2)c(=O)n(NS(=O)(=O)c2ccc(C)cc2)c1N` [compound 13f, Ethyl-2-amino-5-(benzo[d]thiazole-2-yl)-1-(4-methylphenylsulfonamido)-6-Oxo-1,6-dihydropyridine-3-carboxylate], for which the nontoxic dose with Vero is 140 µg/mL; with Hep-2 it was 140 µg/mL; in the data set on BGM it was 130 µg/mL; in the data set on FRHK-4 it was 140 µg/mL; in the data set with Huh 7.5, 140 µg/mL. Further, the “mean % of reduction, herpes simplex virus type-1” value in data set [1] was 23.3%. For the same compound, in data set [2], the “mean % of reduction, adenovirus type 7” value is on record as 16.7%. Besides, the “mean % of reduction, coxsackievirus B4” value in the data set with coxsackievirus B4 (CBV4) came out at 20.0%. The “mean % of reduction, hepatitis A virus HM175” value in data set [3] stood at 20.0%. Besides, the “mean % of reduction, HCVcc genotype 4” value with HCVcc genotype 4 stood at 20.0%.

As to `O=c1c(-c2nc3ccccc3s2)cc2c(n1NS(=O)(=O)c1ccc(Cl)cc1)CCCC2` [compound 7b], the nontoxic dose with Vero, with Hep-2, in the data set with BGM, with FRHK-4 and in the data set on Huh 7.5 was 130 µg/mL in each case. In addition, the “mean % of reduction, herpes simplex virus type-1” value in data set [1] is “- ^a”.

Values taken from article PMC7689895 (ACS Omega, 2020).
